From ChEMBL document CHEMBL3272281, “Synthesis and structure-activity relationship studies of cytotoxic epoxide derivatives of 7-oxabicyclo[2.2.1]heptane” (J Med Chem, 1977)
Converted amounts (≈) assume the structure as drawn. The source made the active and inactive calls.

Experiments:
[1] = Cytotoxicity against human 9KB cells; format: functional; conditions: read-out: ED50 (the source's name)
Outline: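 9KB cell culture assay run under the National Cancer Institute programme with compounds supplied in DMF solution. Values are ED50 in μg/ml, and ≤4 μg/ml is taken as the significance criterion.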

Mus musculus [2] = assay: Toxicity in BDF1 mouse allografted with mouse L1210 cells at 200 mg/kg; format: organism-based; design: dose 200 mg/kg; conditions: in vivo
Outline: (§1)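 Toxicity was recorded as lethality to BDF1 mice during the in vivo L1210 lymphoid leukemia screen. Compounds were given at 12.5, 50, 200 or 400 mg/kg.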

L1210 = assay: Antitumor activity against mouse L1210 cells allografted in BDF1 mouse; format: functional
Mus musculus [3] = assay: Toxicity in BDF1 mouse allografted with mouse L1210 cells at 400 mg/kg; format: organism-based; design: dose 400 mg/kg; conditions: in vivo; outline: as §1
Mus musculus [4] = assay: Toxicity in BDF1 mouse allografted with mouse L1210 cells at 50 mg/kg; format: organism-based; design: dose 50 mg/kg; conditions: in vivo; outline: as §1
Mus musculus [5] = assay: Toxicity in BDF1 mouse allografted with mouse L1210 cells at 12.5 mg/kg; format: organism-based; design: dose 12.5 mg/kg; conditions: in vivo; outline: as §1

For `COC(=O)[C@@H]1[C@H]2C[C@@H]([C@@H]3O[C@H]23)[C@@H]1C(=O)OC`, the EC50 [1] was 100 µg/mL (≈ 442 µM), the Activity (Mus musculus [2]) was “Non-toxic” and the Activity (L1210) was “inactive”. For the same molecule, the Activity (Mus musculus [3]) was “Non-toxic”.
In the case of `COC(=O)C1CC2OC2C(C)C1C(=O)OC` (stereo not given), the EC50 [1] is reported as 100 µg/mL (≈ 438 µM), the Activity (Mus musculus [2]) is reported as “Non-toxic” and the Activity (L1210) is reported as “inactive”. For the same molecule, the Activity (Mus musculus [3]) was “Non-toxic”.
With `C1CC2CC1C1OC21` (stereo not given) the EC50 [1] was 100 µg/mL (≈ 908 µM), the Activity (Mus musculus [2]) was “Non-toxic” and the Activity (L1210) was “inactive”. The Activity (Mus musculus [3]) was “Non-toxic”.
With `COC(=O)C1=C(C(=O)OC)C2CCC1O2` the EC50 [1] was 22 µg/mL (≈ 104 µM), the Activity (Mus musculus [2]) was “Non-toxic” and the Activity (L1210) was “inactive”. For the same molecule, the Activity (Mus musculus [3]) was “Non-toxic”.
With `COC(=O)C1=C(C(=O)OC)C2CCC1C2` the EC50 [1] was 100 µg/mL (≈ 476 µM), the Activity (Mus musculus [2]) was “Non-toxic” and the Activity (L1210) was “inactive”. The Activity (Mus musculus [3]) was “Non-toxic”.
With `COC(=O)[C@@H]1[C@H]2O[C@@H]([C@H]3O[C@H]32)[C@@H]1C(=O)OC` the EC50 [1] was 100 µg/mL (≈ 438 µM), the Activity (Mus musculus [2]) was “Non-toxic” and the Activity (L1210) was “inactive”. For the same molecule, the Activity (Mus musculus [3]) was “Non-toxic”.
In the case of `COC(=O)[C@@H]1[C@H](C(=O)OC)[C@@H]2C=C[C@@H]1O2`, the EC50 [1] is reported as 100 µg/mL (≈ 471 µM), the Activity (Mus musculus [2]) is reported as “Non-toxic” and the Activity (L1210) is reported as “inactive”. For the same molecule, the Activity (Mus musculus [3]) was “Non-toxic”.
With `COC(=O)C1=C(C(=O)OC)C2(C)C=CC1O2` (stereo not given) the Activity (Mus musculus [4]) was “Toxic”, the EC50 [1] was 3 µg/mL (≈ 13.4 µM) and the Activity (Mus musculus [2]) was “Toxic”. For the same molecule, the Activity (Mus musculus [5]) was “Non-toxic”, the Activity (L1210) was “inactive” and the Activity (Mus musculus [3]) was “Toxic”.
For `COC(=O)C1=C(C(=O)OC)[C@@]2(C)O[C@H]1[C@@H]1O[C@@H]12`, the Activity (Mus musculus [4]) was “Toxic”, the EC50 [1] was 3 µg/mL (≈ 12.5 µM) and the Activity (Mus musculus [2]) was “Toxic”. The Activity (Mus musculus [5]) was “Non-toxic”, the Activity (L1210) was “inactive” and the Activity (Mus musculus [3]) was “Toxic”.
With `COC(=O)C1CC=CC(C)C1C(=O)OC` (stereo not given) the EC50 [1] was 48 µg/mL (≈ 226 µM), the Activity (Mus musculus [2]) was “Non-toxic” and the Activity (L1210) was “inactive”. For the same molecule, the Activity (Mus musculus [3]) was “Non-toxic”.
In the case of `COC(=O)C1=C(C(=O)OC)[C@H]2O[C@H]1[C@@H]1O[C@@H]12`, the Activity (Mus musculus [4]) is reported as “Toxic”, the EC50 [1] is reported as 1.5 µg/mL (≈ 6.63 µM) and the Activity (Mus musculus [2]) is reported as “Toxic”. For the same molecule, the Activity (Mus musculus [5]) was “Non-toxic”, the Activity (L1210) was “inactive” and the Activity (Mus musculus [3]) was “Toxic”.
For `COC(=O)[C@@H]1[C@H](C(=O)OC)[C@@H]2C=C[C@@H]1C2`, the EC50 [1] was 100 µg/mL (≈ 476 µM), the Activity (Mus musculus [2]) was “Non-toxic” and the Activity (L1210) was “inactive”. The Activity (Mus musculus [3]) was “Non-toxic”.
For `COC(=O)C1=C(C(=O)OC)C2C=CC1C2`, the EC50 [1] was 100 µg/mL (≈ 480 µM), the Activity (Mus musculus [2]) was “Non-toxic” and the Activity (L1210) was “inactive”. The Activity (Mus musculus [3]) was “Non-toxic”.
With `C1=CCC2OC2C1` (stereo not given) the EC50 [1] was 130 µg/mL (≈ 1350 µM), the Activity (Mus musculus [2]) was “Non-toxic” and the Activity (L1210) was “inactive”. The Activity (Mus musculus [3]) was “Toxic”.
In the case of `C1OCC2OC12` (stereo not given), the EC50 [1] is reported as 100 µg/mL (≈ 1160 µM), the Activity (Mus musculus [2]) is reported as “Non-toxic” and the Activity (L1210) is reported as “inactive”. For the same molecule, the Activity (Mus musculus [3]) was “Non-toxic”.
For `COC(=O)C1=C(C(=O)OC)[C@H]2C[C@H]1[C@@H]1O[C@@H]12`, the EC50 [1] was 22 µg/mL (≈ 98.1 µM), the Activity (Mus musculus [2]) was “Non-toxic” and the Activity (L1210) was “inactive”. For the same molecule, the Activity (Mus musculus [3]) was “Toxic”.
